These results are taken from the RNAGym collection of RNA variant scans (doi:10.1126/science.aae0568).

To fix the notation:
B1: tRNA (parent)
chain: GUUCCGUUGGCGUAAUGGUAACGCGUCUCCCUCCUAAGGAGAAGACUGCGGGUUCGAGUCCCGUACGGAACG

This sample holds only a part of the variants without activity.

The variants in the series derive from B1. Description: yeast fitness relative to wild type (ratio to wild type); higher = fitter; tRNA-Arg(CCU), competitive growth, 37 C, YPD. The method, boiled down:
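The tRNA-Arg(CCU) gene variants were made by chemical synthesis with a 3% per-site mutation rate at 69 sites and inserted at the native genomic locus of Saccharomyces cerevisiae. After pooling, the strains were competed in YPD at 37°C for 24 hours in six parallel replicates. Gene amplicons from the start population and each end population were read by 100-nucleotide paired-end sequencing, and Darwinian fitness relative to wild type was taken from genotype frequency changes. Genotypes needed ≥ 100 starting reads, and estimates < 0.5 were set to 0.5.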
For GUUACGAUGGCGUAAUGGUAACGCGUCUCCAUCCUAAGGAGAAGACUGCGGGUACGAGUCCCGUACGGAACG [C4A U7A C31A U54A], the yeast fitness is at most 0.5. Next, GUUACGUGGGCGUUAUGGUAACGCGUCUCCCUCCUAAGGAGAAGACUGCGGGUUCGAGUCCCGUACGGAACG [C4A U8G A14U]: 0.524.

Consider GUUACGUAGGCGUAAUGAUAACGCGUUUCCCUCCUAAGGAGAAGUCUGCGGGUUCGAGUCCCGUACGGAACG [C4A U8A G18A C27U A45U], for which the yeast fitness is at most 0.5. For GUUACGUUGGCGAAAUGGUAACGCGUCUCCCUCCUAAGGAGAAGACUGCGGGUUCGAGUCCCGUACGGAGCG [C4A U13A A70G], the yeast fitness was at most 0.5.

As to GUUACGUUGGCGUAAUGGUAACGCGCCUCCCUCCUAGGGAGAAGACUGCGGGUUCGAGUCCCGUACCGAACG [C4A U26C A37G G67C], the yeast fitness is at most 0.5. Next, GUUACGUUGGCGUAAUGGUAACGCGCCUCCCUCCUAAGGAGAAGACUGCGGGUUCGAGUCCCGUACGGAACG [C4A U26C]: 0.972. GUUACGUUGGCGUAAUGGUAACGCGUCUCCCUCCUAAGGAGAAGACUGCGGGUUCGAAUCCCGUACGGAACG [C4A G58A]: the yeast fitness was 0.878. To GUUACGAGGGCGUAAUGGUAACGCGUCUCCCUCCUAAGGAGAAGACUGCGGGUUCGAGUCCCGUACGGAACG [C4A U7A U8G] belongs at most 0.5. To GUUACGUAGGCGUAAUGGUAACGUGUCUCCCUCCUAAGGAGAAGACUGCGGGUUCGAGUCCCGUACGGAACG [C4A U8A C24U] belongs at most 0.5. To GUUACGUUGGCGUAAUGGUAACGCGUCUCCCUCCUAAGGAGAAGACUGCGAGUUCGAGUCCCGUACGGAACG [C4A G51A] belongs 0.725; to GUUACGUUGGCGUAAUGGUAACGCGUCUCCCUCCUAAGGAGAAGACUGCGGGUUCGAGUCCCGUACGUGACG [C4A G68U A69G], 0.705. Consider GUUACGUUGGCGAAAUGGUAACGCGUCUCCCUCCUAAGGAGAAGACUGCAGGUUCGAGUCCCGUACGGAACG [C4A U13A G50A], for which the yeast fitness stood at 0.613. For GUUACGUUGGCGUAAUGGUAACGCGUCUCCCUCCUAAGGAGAAGACUGCGGGUUCAAGUCCCGUACGGAACG [C4A G56A], the yeast fitness was determined as 0.88. To GUUACGUUGGCGCAAUGGUAACGCGUCUCCGUCCUAAGGAGAACACUGCGGAUUCGAAUCCCGUACGGAACG [C4A U13C C31G G44C G52A G58A] belongs at most 0.5. Next, GUUACGUUGGCGUAAUGGUAACGCCUCUCCCUCUUAAGGAGAAGACUGCGGGUUCGCGUCCCGUACGGAACG [C4A G25C C34U A57C]: at most 0.5; GUUACGUUGGCGUAACAGUAACGCGUCUCCCUCCUAAGGAGAAGACUGCGGGUUCCAGUCCCGUACGGAACG [C4A U16C G17A G56C]: at most 0.5. On to GUUACGUUGGCGUAAUGGUAACGCGUCUCCCUCCUAAGCAGAAGACUGAGGGUUCGAGUCCCGUACGGAACG [C4A G39C C49A], for which the yeast fitness was at most 0.5. To GUUACGUUGGCGUAAUGGUAACGCGUCUCCCUCCUAAAGAGAAGACUGCGAGUUCGAGUCCCGUACGGAACG [C4A G38A G51A] belongs 0.54; to GUUACGUUGGCGUAAUGGUAACGCGUCUCCCUCCUAAGGAAAAGUCUGCGGGUUCGAUUACCGUACGGAACG [C4A G41A A45U G58U C60A], at most 0.5. Next, GUUACGUCGGCGUAAUGGUAACGCGUCUCCCUCCUAAGGAGAAGACUGCGGGUUCGAGACCCGUACGGAACG [C4A U8C U59A]: at most 0.5; GUUACGUUGGCGUAAUGGUAACGCGUCUCCCUCCUAAGCAGAAGACUGCGGGUUCGAGUCCCGUAUGGAACG [C4A G39C C66U]: at most 0.5; GUUACGUUGGCGUAACGGUAACGCGUCUCCCUCCGAAGGAGAAGUCUGCGAGUUCGAGUCCCGUACGGAACG [C4A U16C U35G A45U G51A]: at most 0.5. To GUUACGUUGGCGUAAUGGGAACGCGUCUCCCUCCUAAGGAGAAGACUGCGGGUUCGAGUCCCGUACGGCACG [C4A U19G A69C] belongs 0.587; to GUUACGUUGGCGUAAUGGUAACGCGUCUCCCUCCUAAGGAACAGACUGCGGGUUCGAGACCCGUACGGAACG [C4A G41A A42C U59A], at most 0.5; to GUUACGAUGGCGUAAUGGUAACGCGUCUCCAUCCUAAGGAGAAGACUGCGGGUUAGAGUCCCGUACGGAACG [C4A U7A C31A C55A], 0.717.

For the variant GUUACGUUGGCGUAAUGGUAACGCGUCUCCCUCCUAAGGAGAAGACUGCGGAUUCGAGUCCCGUACGGAACG [C4A G52A], the yeast fitness was determined as 0.884. Next, GUUACGUCGACGUAAUGGUAACGCGUCUCCCUCCUAAGGAGCAGACUGCGGGUUCGAGUCCCGUACGGAACG [C4A U8C G10A A42C]: at most 0.5; GUUACGUUGGCGUAAUGGAAACGCGUUUCCCUCCUAAGGAGAAGACUGCGGGUUCGAGUCCCGUACGGAACG [C4A U19A C27U]: 0.562. Next, GUUACGUUGGCGUAAUGGUAACGCGGCUCCCUCCUAAGGAGAACACUGCGGGUUCCAAUCCCGUACGCAACG [C4A U26G G44C G56C G58A G68C]: at most 0.5; GUUACGUUGGCGAAAUGAUAACGCGUCUCCCUCCUAAGGAGAAGACUGCGGGUUCGAGUCCCGUACGCAACG [C4A U13A G18A G68C]: at most 0.5; GUUACGUUGGCGUAAUGGUAACGCGGCUCCCUCCUAAGGAGAACACUGCGGGUUCGAAUCCCGUACGCAACG [C4A U26G G44C G58A G68C]: 0.558.

As for GUUACGUUGGCGUAAUGGUAACGCCUCUCCCACCUAAGGCGAAGACUGCGGGUUCGAGUCCCGUACGGAACG [C4A G25C U32A A40C], the yeast fitness was at most 0.5.

Turning to GUUACGUUGGCGUAAUGGUAACGCGUCUCCCUCCUAAGGAGAAGACUGCGGGUUCGAGUCCCGUACCGAACG [C4A G67C], the yeast fitness was determined as 0.69. Regarding GUUACGUUGGCGUAAUGGUAACGCGACUCCCGCCUAAGGAGAAGACUGCGGGAUCGAGUCCAGUACGCAACG [C4A U26A U32G U53A C62A G68C], the yeast fitness was at most 0.5.

Regarding GUUACGAUGGCGUGAUCGUAACGCGUCUCCCUCCUAAGGAGAAGACUGCGGGUUCAAGUCCUGUACGGAACG [C4A U7A A14G G17C G56A C62U], the yeast fitness was at most 0.5.

Regarding GUUACGAUGGCGUAAUGGUUACGCGUGUUCCUCCUAAGGAGAAGACUGCGGGUUCGAGUCCGGUACGGAACG [C4A U7A A20U C27G C29U C62G], the yeast fitness was 0.549. To GUUACGUUGGCGUAAUGGUAACGCAUUGCCCUGCUGAGGAGAAGACUGCGGGUUCGAGUCCCGUACGGAACG [C4A G25A C27U U28G C33G A36G] belongs at most 0.5; to GUUACGUUGGCGGAAUGGUAACGCGUCUCCCGCCUAAGGAGAAGACUGCGGGUUUGAGUCCCCUACGGAACG [C4A U13G U32G C55U G63C], at most 0.5.
